M5 antag: CHRM5 antagonism in calcium assay; P08912; CHO-hM5 cells, Fluo-8 calcium fluorescence, ACh EC80; inhibition, % at 3 µM; hit rate 0.59% among 360,000; AID 624040;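 active means inhibition above a per-plate cutoff, the mean of that plate's test compounds plus 3 SD, cut at about 27% in these data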;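 further: 0% = acetylcholine EC80 with DMSO and 100% = DMSO without agonist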
M1 ag: human M1 muscarinic receptor agonism. AID 588814. activation, % at 3 µM. hit rate 0.33% among 360,000. CHO-K1 hM1, Fluo-8 calcium fluorescence, agonist mode; 0% DMSO, 100% acetylcholine EC100;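 active means activation above the run's mean compound activation plus 3 SD, cut at about 16% in these data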;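 further: peak over basal fluorescence ratio within a 140 s kinetic read after compound addition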
Target sequence (P11229 whole entry, looked up): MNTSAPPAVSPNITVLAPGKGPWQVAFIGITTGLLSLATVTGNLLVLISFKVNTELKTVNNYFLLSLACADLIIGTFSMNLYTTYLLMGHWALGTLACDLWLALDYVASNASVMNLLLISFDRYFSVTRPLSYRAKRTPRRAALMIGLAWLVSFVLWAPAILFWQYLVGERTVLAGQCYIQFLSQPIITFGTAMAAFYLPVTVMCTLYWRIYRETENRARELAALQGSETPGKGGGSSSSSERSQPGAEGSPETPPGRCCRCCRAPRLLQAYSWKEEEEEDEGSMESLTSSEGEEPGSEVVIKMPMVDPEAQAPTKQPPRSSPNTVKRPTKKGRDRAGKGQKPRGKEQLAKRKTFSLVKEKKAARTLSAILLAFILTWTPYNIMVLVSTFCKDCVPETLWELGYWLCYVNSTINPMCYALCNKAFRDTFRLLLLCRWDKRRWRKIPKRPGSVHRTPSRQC
M5 PAM: potentiates acetylcholine response at human M5 receptor | hit rate 0.3% among 360,000 | activation, % at 3 µM | CHO-K1 hM5, Fluo-8 calcium, ACh EC20 PAM; 0% = ACh EC20, 100% = ACh EC100;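 active means activation above the run cutoff, the mean activation of all test compounds plus 3 SD, cut at about 18% in these data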
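Measured by: Fluo-8 calcium fluorescence; material: human M5 receptor in CHO-K1 cells; schedule: Post-acetylcholine fluorescence recording 140 s; benchmarks: low control EC20 acetylcholine (0%), high control EC100 acetylcholine (100%); read-out: Max/basal fluorescence ratio as % of EC20–EC100 ACh window; compound: single dose, 3 µM nominal final test concentration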
M5 ag: CHRM5 agonism in calcium assay; P08912; CHO-K1 hM5 cells, Fluo-8 calcium fluorescence; 0% DMSO wells, 100% maximal acetylcholine response; activation, % at 3 µM; hit rate 0.19% among 360,000; AID 624037;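 active means activation above the run's mean over test compounds plus 3 SD, cut at about 23% in these data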;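 further: signal is peak over basal fluorescence ratio across the kinetic read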
M1 PAM: human CHRM1 positive allosteric modulation. hit rate 0.088% among 360,000. CHO-K1 hM1, Fluo-8 calcium fluorescence, ACh EC20; 0% = ACh EC20, 100% = maximal ACh. AID 588819. activation, % at 3 µM; in the data active means activation above about 19%, passing the limit was not always enough
M1 antag: antagonists of human M1 muscarinic receptor. P11229. CHO-K1 hM1, Fluo-8 calcium fluorescence, ACh EC80 antagonist. inhibition, % at 3 µM. hit rate 1.3% among 360,000;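 active means percent inhibition above its own plate's cutoff, namely the mean of that plate's compound wells plus 3 SD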;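 further: peak over basal fluorescence ratio during 140 s after agonist addition; 0% = ACh EC80 plus DMSO and 100% = DMSO alone without agonist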
The depositor's hits bear a star. Rows were chosen to be rich in hits. Some 2% of all compounds tested hit in one or more screens of this group.

What do the screens show for `CN1C(=CC=C2C=C(I)C(=O)C(I)=C2)C(C)(C)c2ccccc21`?
M5 antag: 4; M1 ag: 9; M5 PAM: 2; M5 ag: 11; M1 PAM: -1; M1 antag: -2

How did C(=C\c1ccccc1)/CN1CCN(C(c2nnnn2C2CCCCC2)C2CC2)CC1 (stereo not given) do in these assays?
M5 antag: 5; M1 ag: -5; M5 PAM: -14; M5 ag: -7; M1 PAM: -12; M1 antag: -12

What do the screens show for `Cc1c2cnn(-c3ccccc3)c(=O)c2c(C)n1CCCC(=O)N1CCN(C2CCCCC2)CC1`?
M5 antag: 9; M1 ag: 38*; M5 PAM: -3; M5 ag: -4; M1 PAM: -11; M1 antag: 29

What do the screens show for `CC(C)(C)OC(=O)CC[C@@H](C(=O)NCCCCCCCCCCC(=O)N1CCN(C(=O)OC(C)(C)C)CC1)n1cc(CCCCCNC(=O)OC(C)(C)C)nn1`?
M5 antag: -13; M1 ag: 6; M5 PAM: 8; M5 ag: 6; M1 PAM: 20; M1 antag: -5

How did O=C(/C=C/c1ccc(Cl)c([N+](=O)[O-])c1)Nc1cccc(NC(=O)c2ccco2)c1 do in these assays?
M5 antag: 21; M1 ag: -3; M5 PAM: -16; M5 ag: 1; M1 PAM: -23; M1 antag: 34*

How did CCCS(=O)(=O)NC(=O)C1(C)CCN(C(=O)c2c(C)noc2C)C1 (stereo not given) do in these assays?
M5 antag: -4; M1 ag: -1; M5 PAM: 4; M5 ag: 1; M1 PAM: 13; M1 antag: -20

How did Cc1cc(C)c2nc(N3CCC(C(=O)N4CCCC4)CC3)sc2c1 do in these assays?
M5 antag: 2; M1 ag: -8; M5 PAM: -25; M5 ag: -6; M1 PAM: -23; M1 antag: 37*

What do the screens show for `CC1=C(C(=O)N(C(C)C)C(C)C)CC(CC(=O)NC2CC2)C(=O)N1Cc1ccccc1` (stereo not given)?
M5 antag: 10; M1 ag: -3; M5 PAM: -10; M5 ag: 3; M1 PAM: 6; M1 antag: -10

Results for CCCC#Cc1cnc2c(c1)C(=O)N([C@H](C)CO)C[C@H](C)[C@@H](CN(C)C(=O)CCN1CCCCC1)O2 ?
M5 antag: 1; M1 ag: -11; M5 PAM: -20; M5 ag: -2; M1 PAM: -25; M1 antag: 45*

What do the screens show for `CC(=O)c1c(C)[nH]c(C(=O)Nc2cccc(C(F)(F)F)c2)c1C`?
M5 antag: 29*; M1 ag: 3; M5 PAM: -13; M5 ag: 7; M1 PAM: -16; M1 antag: 25*

What do the screens show for `CCc1nnc(NS(=O)(=O)c2ccc(NC(=O)c3ccc([N+](=O)[O-])s3)cc2)s1`?
M5 antag: 1; M1 ag: -3; M5 PAM: 3; M5 ag: 1; M1 PAM: 1; M1 antag: -6

Results for S=C(Nc1ccccc1)Nc1ccc(Cl)cn1 ?
M5 antag: 15; M1 ag: -5; M5 PAM: -15; M5 ag: -2; M1 PAM: -13; M1 antag: 37*

Results for N#CC(c1ccccc1)C(CC(=NO)c1ccccc1)c1ccccc1 (stereo not given) ?
M5 antag: 7; M1 ag: -7; M5 PAM: -11; M5 ag: -3; M1 PAM: -2; M1 antag: 6

What do the screens show for `CC(=O)N(Cc1ccccc1)c1ccc(C(=O)O)cc1`?
M5 antag: 3; M1 ag: 0; M5 PAM: 25*; M5 ag: -2; M1 PAM: 0; M1 antag: 5

Results for COc1ccccc1-n1c(SCC(=O)Nc2cccc(C)c2)nc2c(c1=O)SCC2 ?
M5 antag: 3; M1 ag: -3; M5 PAM: 0; M5 ag: 1; M1 PAM: -1; M1 antag: 4

Results for Cn1c(=O)c2c(nc(SCCN3CCCCC3)n2Cc2ccc(Cl)cc2)n(C)c1=O ?
M5 antag: 20; M1 ag: -7; M5 PAM: -3; M5 ag: -13; M1 PAM: -26; M1 antag: 33*

High-throughput results from PubChem.
